Data taken from ChEMBL document CHEMBL1153199, “Fluconazole analogues containing 2H-1,4-benzothiazin-3(4H)-one or 2H-1,4-benzoxazin-3(4H)-one moieties, a novel class of anti-Candida agents” (2010).
In brackets after ≈: the same amount, converted by molar mass. Activity calls are given as the source filed them. No cut-off for these calls is given here.

Key:
Format in all cases: functional
Aspergillus niger = experiment: Antifungal activity against Aspergillus niger ATCC 16404 after 48 hrs by broth microdilution method
Candida albicans [1] = experiment: Antifungal activity against Candida albicans ATCC 24433 after 48 hrs by broth microdilution method
Procedure, shortened: (§1)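 Broth microdilution run per CLSI M27-A2 in RPMI 1640 buffered to pH 7.0 with MOPS. Fluconazole and amphotericin B served as reference drugs. Endpoints were read after 48 h, visually or by spectrophotometer where needed. MIC was taken as the concentration giving 50% inhibition relative to the positive control.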

Fusarium proliferatum = experiment: Antifungal activity against Fusarium proliferatum ATCC 10052 after 48 hrs by broth microdilution method
Pichia kudriavzevii = experiment: Antifungal activity against Candida krusei ATCC 6258 after 48 hrs by broth microdilution method; conditions: ATCC 6258, 48 h
Procedure, shortened: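 Broth microdilution MIC per CLSI M27-A2 in RPMI 1640 buffered to pH 7.0 with MOPS. End points were read at 48 h, visually or by spectrophotometer where needed. For fluconazole and the synthetic compounds, MIC was the concentration giving 50% inhibition relative to the positive control. Fluconazole and amphotericin B served as positive controls.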

Nakaseomyces glabratus = experiment: Antifungal activity against Candida glabrata ATCC 90030 after 48 hrs by broth microdilution method; conditions: ATCC 90030, 48 h; procedure, shortened: as §1
Candida albicans [2] = experiment: Antifungal activity against Candida albicans ATCC 2091 after 48 hrs by broth microdilution method; conditions: ATCC 2091, 48 h; procedure, shortened: as §1
Candida albicans [3] = experiment: Antifungal activity against Candida albicans ATCC 10231 after 48 hrs by broth microdilution method; conditions: ATCC 10231, 48 h; procedure, shortened: as §1
Candida albicans [4] = experiment: Antifungal activity against Candida albicans ATCC 90028 after 48 hrs by broth microdilution method; conditions: ATCC 90028, 48 h; procedure, shortened: as §1
Candida tropicalis = experiment: Antifungal activity against Candida tropicalis ATCC 750 after 48 hrs by broth microdilution method; conditions: ATCC 750, 48 h; procedure, shortened: as §1

SMILES | MIC (Aspergillus niger) | MIC (Candida albicans [1]; ATCC 24433, 48 h) [µg/mL] | MIC (Fusarium proliferatum) | MIC (Pichia kudriavzevii) [µg/mL] | MIC (Nakaseomyces glabratus) [µg/mL] | MIC (Candida albicans [2]) [µg/mL] | MIC (Candida albicans [3]) [µg/mL] | MIC (Candida albicans [4]) [µg/mL] | MIC (Candida tropicalis) [µg/mL] | MIC (Aspergillus niger; ATCC 16404, 48 h) [µg/mL] | MIC (Fusarium proliferatum; ATCC 10052, 48 h) [µg/mL] | MIC (Candida albicans [1])
O=C1COc2ccc(Cl)cc2N1CC(O)(Cn1cncn1)c1ccc(F)cc1F (stereo not drawn) | inactive | 8 (≈ 19 µM) | inactive | – | – | – | – | – | – | – | – | –
O=C1COc2ccc(Cl)cc2N1CC(O)(Cn1cncn1)c1ccc(Br)cc1 (stereo not drawn) | inactive | 4 (≈ 8.63 µM) | inactive | – | – | – | – | – | – | – | – | –
O=C1CSc2ccccc2N1CC(O)(Cn1cncn1)c1ccc(F)cc1F (stereo not drawn) | inactive | 0.03 (≈ 0.0745 µM) | inactive | 4 (≈ 9.94 µM) | 0.06 (≈ 0.149 µM) | 0.12 (≈ 0.298 µM) | 0.12 (≈ 0.298 µM) | 0.03 (≈ 0.0745 µM) | 0.5 (≈ 1.24 µM) | – | – | –
CC(=O)c1ccc2c(c1)N(CC(O)(Cn1cncn1)c1ccc(Br)cc1)C(=O)CO2 (stereo not drawn) | inactive | 32 (≈ 67.9 µM) | inactive | – | – | – | – | – | – | – | – | –
O=C1CSc2cc(Cl)ccc2N1CC(O)(Cn1cncn1)c1ccc(F)cc1F (stereo not drawn) | inactive | 1 (≈ 2.29 µM) | inactive | – | – | – | – | – | – | – | – | –
COc1ccc2c(c1)SCC(=O)N2CC(O)(Cn1cncn1)c1ccc(F)cc1 (stereo not drawn) | inactive | 8 (≈ 19.3 µM) | inactive | – | – | – | – | – | – | – | – | –
O=C1COc2ccc(Cl)cc2N1CC(O)(Cn1cncn1)c1ccc(F)cc1 (stereo not drawn) | inactive | 16 (≈ 39.7 µM) | inactive | – | – | – | – | – | – | – | – | –
O=C1CSc2cc(Cl)ccc2N1CC(O)(Cn1cncn1)c1ccc(F)cc1 (stereo not drawn) | inactive | 2 (≈ 4.77 µM) | inactive | – | – | – | – | – | – | – | – | –
O=C1COc2ccc(Br)cc2N1CC(O)(Cn1cncn1)c1ccc(F)cc1F (stereo not drawn) | inactive | 16 (≈ 34.4 µM) | inactive | – | – | – | – | – | – | – | – | –
COc1ccc2c(c1)SCC(=O)N2CC(O)(Cn1cncn1)c1ccc(F)cc1F (stereo not drawn) | inactive | 4 (≈ 9.25 µM) | inactive | – | – | – | – | – | – | – | – | –
Cc1ccc2c(c1)SCC(=O)N2CC(O)(Cn1cncn1)c1ccc(F)cc1F (stereo not drawn) | inactive | 2 (≈ 4.8 µM) | inactive | – | – | – | – | – | – | – | – | –
C[C@@H]1[C@H](O)[C@@H](C)/C=C/C=C/C=C/C=C/C=C/C=C/C=C/[C@H](O[C@@H]2O[C@H](C)[C@@H](O)[C@H](N)[C@@H]2O)C[C@@H]2O[C@](O)(C[C@@H](O)C[C@@H](O)[C@H](O)CC[C@@H](O)C[C@@H](O)CC(=O)O[C@H]1C)C[C@H](O)[C@H]2C(=O)O [AMPHOTERICIN B] | – | 0.25 (≈ 0.271 µM) | – | 0.5 (≈ 0.541 µM) | 0.25 (≈ 0.271 µM) | 0.5 (≈ 0.541 µM) | 0.5 (≈ 0.541 µM) | 0.5 (≈ 0.541 µM) | 0.5 (≈ 0.541 µM) | 1 (≈ 1.08 µM) | 2 (≈ 2.16 µM) | –
O=C1COc2ccc([N+](=O)[O-])cc2N1CC(O)(Cn1cncn1)c1ccc(F)cc1F (stereo not drawn) | inactive | 32 (≈ 74.2 µM) | inactive | – | – | – | – | – | – | – | – | –
COc1ccc2c(c1)SCC(=O)N2CC(O)(Cn1cncn1)c1ccc(Br)cc1 (stereo not drawn) | inactive | 2 (≈ 4.21 µM) | inactive | – | – | – | – | – | – | – | – | –
OC(Cn1cncn1)(Cn1cncn1)c1ccc(F)cc1F [FLUCONAZOLE] | – | 0.25 (≈ 0.816 µM) | – | 64 (≈ 209 µM) | 4 (≈ 13.1 µM) | 0.5 (≈ 1.63 µM) | 1 (≈ 3.27 µM) | 0.5 (≈ 1.63 µM) | 2 (≈ 6.53 µM) | 128 (≈ 418 µM) | > 128 | –
CC(=O)c1ccc2c(c1)N(CC(O)(Cn1cncn1)c1ccc(F)cc1F)C(=O)CO2 (stereo not drawn) | inactive | – | inactive | – | – | – | – | – | – | – | – | inactive
O=C1CSc2cc(Br)ccc2N1CC(O)(Cn1cncn1)c1ccc(F)cc1F (stereo not drawn) | inactive | 1 (≈ 2.08 µM) | inactive | – | – | – | – | – | – | – | – | –
O=C1COc2ccccc2N1CC(O)(Cn1cncn1)c1ccc(F)cc1F (stereo not drawn) | inactive | 0.5 (≈ 1.29 µM) | inactive | 16 (≈ 41.4 µM) | 0.25 (≈ 0.647 µM) | 0.25 (≈ 0.647 µM) | 0.5 (≈ 1.29 µM) | 0.12 (≈ 0.311 µM) | 2 (≈ 5.18 µM) | – | – | –
